According to the array DNA melting data of Ke et al. (doi:10.1101/2024.01.08.574731):

Key:
[1] = melting temperature; fluorescence melt of hairpins on a sequencing array, two-state fit, raised by 9.35 °C to match UV melts; conditions: sodium 0.088 M
Method in brief: (§1)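 On a sequenced MiSeq flow cell, library hairpins with annealed Cy3 and quencher oligos were imaged for Cy3 fluorescence in 2.5 °C steps up to 60 °C, in 50 mM Na-HEPES pH 8.0, 25 mM NaCl. Normalisation used pre-quench Cy3 and control constructs. Bootstrapped two-state fits gave melting temperature and folding enthalpy, combined by inverse variance across four replicates and with fitted temperatures raised by 9.35 °C to match UV melts.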

[2] = folding enthalpy; higher = less favourable; fluorescence melt of hairpins on a sequencing array, two-state fit; conditions: sodium 0.088 M
Method in brief: as §1

GCCGTGCGAAAGCAACGC ((..(((....)))..))
Tm [1]: 54.1 °C | folding enthalpy [2]: -10.9 kcal/mol

GCCGTGCGAAAGCACCGC ((.((((....)))).))
Tm [1]: 55.8 °C | folding enthalpy [2]: -16 kcal/mol

GCCGTGCGAAAGCACTGC ((.((((....)))).))
Tm [1]: 61.8 °C | folding enthalpy [2]: -14.4 kcal/mol

GCCGTGCGAAAGCCCCGC ((.(.((....)).).))
Tm [1]: 29.3 °C | folding enthalpy [2]: -9.26 kcal/mol

GCCGTGCGAAAGCGTGGC (((..((....))..)))
Tm [1]: 63.4 °C | folding enthalpy [2]: -37.1 kcal/mol

GCCGTGCGAAAGCTCAGC ((.(.((....)).).))
Tm [1]: 40.4 °C | folding enthalpy [2]: -15.4 kcal/mol

GCCGTGCGAAAGCTCTGC ((.(.((....)).).))
Tm [1]: 37.7 °C | folding enthalpy [2]: -12.2 kcal/mol

GCCGTGGGAAACTACGGC (((((.(....).)))))
Tm [1]: 61.1 °C | folding enthalpy [2]: -42.8 kcal/mol

GCCGTGTCGAAAGACGGC (((..(((....))))))
Tm [1]: 58.9 °C | folding enthalpy [2]: -31.4 kcal/mol

GCCGTTCGAAAGAAAGGC (((.(((....))).)))
Tm [1]: 59.3 °C | folding enthalpy [2]: -28.8 kcal/mol

GCCGTTCGAAAGAATGGC (((.(((....))).)))
Tm [1]: 62.6 °C | folding enthalpy [2]: -40.1 kcal/mol

GCCGTTGGAAACAATGGC (((.(((....))).)))
Tm [1]: 55.8 °C | folding enthalpy [2]: -36.6 kcal/mol

GCCGTTTCGAAAGAAGGC (((..(((....))))))
Tm [1]: 44.3 °C | folding enthalpy [2]: -22.4 kcal/mol

GCCTAAACGAAAGTTGGC (((..(((....))))))
Tm [1]: 46.7 °C | folding enthalpy [2]: -24.9 kcal/mol

GCCTAAGCGAAAGCTGGC (((..(((....))))))
Tm [1]: 52.3 °C | folding enthalpy [2]: -24.3 kcal/mol

GCCTACGAAAGTAAAGGC ((((((....)))..)))
Tm [1]: 50.2 °C | folding enthalpy [2]: -41.2 kcal/mol

GCCTACGAAAGTAATGGC ((((((....)))..)))
Tm [1]: 45.3 °C | folding enthalpy [2]: -24.8 kcal/mol

GCCTACGAAAGTAGGGC ((((((....))).)))
Tm [1]: 61.8 °C | folding enthalpy [2]: -16.4 kcal/mol

GCCTACGGAAACGCAAGC ((.(.((....)).).))
Tm [1]: 26.9 °C | folding enthalpy [2]: -11.9 kcal/mol

GCCTACGGAAACGTGGGC (((.(((....))).)))
Tm [1]: 58.6 °C | folding enthalpy [2]: -39.2 kcal/mol

GCCTAGAAATAGGC (((((....)))))
Tm [1]: 49.8 °C | folding enthalpy [2]: -29.2 kcal/mol

GCCTAGACGAAAGTCGGC (((..(((....))))))
Tm [1]: 53.3 °C | folding enthalpy [2]: -21.6 kcal/mol

GCCTAGCGAAAGCCCGGC (((..((....))..)))
Tm [1]: 42.7 °C | folding enthalpy [2]: -17.4 kcal/mol

GCCTAGGGAAACCTAAGC ((.((((....)))).))
Tm [1]: 31.6 °C | folding enthalpy [2]: -14.7 kcal/mol

GCCTAGGGAAACCTAGAC (.(((((....))))).)
Tm [1]: 35.4 °C | folding enthalpy [2]: -19.6 kcal/mol

GCCTATCGAAAGATGGGC (((.(((....))).)))
Tm [1]: 60.1 °C | folding enthalpy [2]: -34.6 kcal/mol

GCCTATGAAAATAGGC ((((((....))))))
Tm [1]: 58.9 °C | folding enthalpy [2]: -34 kcal/mol

GCCTATGGAAACATAGGC (((((((....)))))))
Tm [1]: 66 °C | folding enthalpy [2]: -33.8 kcal/mol

GCCTCACCGAAAGGTGGC (((..(((....))))))
Tm [1]: 48.9 °C | folding enthalpy [2]: -8.02 kcal/mol

GCCTCAGCGAAAGCTGGC (((..(((....))))))
Tm [1]: 50.9 °C | folding enthalpy [2]: -8.88 kcal/mol

GCCTCAGGAAACCAAGGC ((((..(....)..))))
Tm [1]: 33.2 °C | folding enthalpy [2]: -28.6 kcal/mol

GCCTCAGGAAACCGAGGC (((((.(....).)))))
Tm [1]: 53.5 °C | folding enthalpy [2]: -45.1 kcal/mol

GCCTCCCCGAAAGGGGGC (((..(((....))))))
Tm [1]: 52.5 °C | folding enthalpy [2]: -9.45 kcal/mol

GCCTCCCGAAAGGGCGGC (((.(((....))).)))
Tm [1]: 61.3 °C | folding enthalpy [2]: -34.4 kcal/mol

GCCTCCGAAAGGAAGGC ((((((....))).)))
Tm [1]: 62 °C | folding enthalpy [2]: -31.9 kcal/mol

GCCTCCGAAAGGACGGC ((((((....))).)))
Tm [1]: 56.5 °C | folding enthalpy [2]: -30.9 kcal/mol

GCCTCCGAAAGGAGAGGC ((((((....)))..)))
Tm [1]: 54.8 °C | folding enthalpy [2]: -20.4 kcal/mol

GCCTCCGAAAGGATGGGC ((((((....)))..)))
Tm [1]: 50 °C | folding enthalpy [2]: -41.9 kcal/mol

GCCTCCGAAAGGATTGGC ((((((....)))..)))
Tm [1]: 47.4 °C | folding enthalpy [2]: -19.7 kcal/mol

GCCTCCGGAAACGGAGAC (.(((((....))))).)
Tm [1]: 47 °C | folding enthalpy [2]: -15.8 kcal/mol

GCCTCGCCGAAAGGCGGC (((..(((....))))))
Tm [1]: 55.4 °C | folding enthalpy [2]: -5.04 kcal/mol

GCCTCGCGAAAGCAAAGC ((.(.((....)).).))
Tm [1]: 28.4 °C | folding enthalpy [2]: -9.86 kcal/mol

GCCTCGCGAAAGCCAGGC ((((.((....)).))))
Tm [1]: 58.2 °C | folding enthalpy [2]: -23.5 kcal/mol

GCCTCGCGAAAGCCTGGC (((..((....))..)))
Tm [1]: 46.5 °C | folding enthalpy [2]: -22.9 kcal/mol

GCCTCGCGAAAGCGCCGC ((..(((....)))..))
Tm [1]: 36.1 °C | folding enthalpy [2]: -14.3 kcal/mol
